Assay results published in ChEMBL document CHEMBL1124657, “Retinobenzoic acids. 2. Structure-activity relationships of chalcone-4-carboxylic acids and flavone-4'-carboxylic acids” (1989).
The source made the active and inactive calls. No cut-off for these calls is given here.

Tests used:
HL-60 [1] = experiment: Activity relative to retinoic acid in differentiating promyelocytic leukemic HL-60 cells; type: functional, Homo sapiens
HL-60 [2] = experiment: Differentiation inducing activity towards human promyelocytic leukemia cell line HL-60 assayed by nitroblue tetrazolium reduction; type: functional; conditions: read-out: ED50 (the source's name)
Outline: (§1)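 HL-60 cells in RPMI1640 with 5% FCS at 37 °C, 5% CO₂; seeded about 8 × 10⁴ cells/mL and exposed 4 days to compounds from 0.2 mM ethanol stock (final ethanol below 0.5%; ethanol-only controls). Retinoic acid run concurrently. NBT reduction: 20 min at 37 °C with 0.2% NBT and TPA 200 ng/mL in PBS/medium. Formazan-positive cells counted among at least 200 cells. Wright-Giemsa morphology also scored. Five orders of concentration covered, at least three repeats. ED50 taken from NBT data.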

HL-60 [3] = experiment: Differentiation inducing activity towards human promyelocytic leukemia cell line HL-60 by nitroblue tetrazolium reduction assay; IA is Inactive; type: functional, cell-based; outline: as §1
HL-60 [4] = experiment: Differentiation inducing activity towards human promyelocytic leukemia cell line HL-60 by nitroblue tetrazolium reduction assay;IA is Inactive; type: functional, cell-based; outline: as §1
HL-60 [5] = experiment: Differentiation inducing activity towards human promyelocytic leukemia cell line HL-60 by nitroblue tetrazolium reduction assay;IA is inactive; type: functional, cell-based; outline: as §1

Row | EC50 (HL-60 [2]) [nM] | Structure (SMILES) | Relative activity (HL-60 [1]) | ED50 (HL-60 [3]) | ED50 (HL-60 [4]) | ED50 (HL-60 [5])
1 | 0.046 | CC1(C)CCC(C)(C)c2cc3c(=O)cc(-c4ccc(C(=O)O)cc4)oc3cc21 | 27.4 | – | – | –
2 | > 1000 | COc1c(-c2ccc(C(=O)O)cc2)oc2cc3c(cc2c1=O)C(C)(C)CCC3(C)C | < 0.0001 | – | – | –
3 | > 1000 | CC1(C)CCC(C)(C)c2cc(C(=O)/C=C/c3cccc(C(=O)O)c3)ccc21 | < 0.0001 | – | – | –
4 | 160 | CC(C)(C)c1cccc(C(=O)/C=C/c2ccc(C(=O)O)cc2)c1 | 0.0081 | – | – | –
5 | – | O=C(O)c1ccc(/C=C/C(=O)c2ccccc2)cc1 | – | inactive | – | –
6 | 480 | CC(C)(C)c1ccc2c(=O)cc(-c3ccc(C(=O)O)cc3)oc2c1 | 0.0058 | – | – | –
7 | 0.21 | CC(C)(C)c1cc(C(=O)/C=C/c2ccc(C(=O)O)cc2)cc(C(C)(C)C)c1 | 6.4 | – | – | –
8 | 2.4 | CC1=C(/C=C/C(C)=C/C=C/C(C)=C/C(=O)O)C(C)(C)CCC1 [TRETINOIN] | 1 | – | – | –
9 | – | Cc1ccc(/C=C/C(=O)c2ccc3c(c2)C(C)(C)CCC3(C)C)cc1 | – | – | inactive | –
10 | 560 | CC(C)(C)c1ccc(/C(O)=C/C(=O)c2ccc(C(=O)O)cc2)c(O)c1 | 0.0023 | – | – | –
11 | > 1000 | CC(C)(C)c1ccc2oc(-c3ccc(C(=O)O)cc3)cc(=O)c2c1 | < 0.0001 | – | – | –
12 | 27 | CCCCOC(=O)c1ccc(/C=C/C(=O)c2ccc3c(c2)C(C)(C)CCC3(C)C)cc1 | 0.063 | – | – | –
13 | 3.9 | COc1cc2c(cc1C(=O)/C=C/c1ccc(C(=O)O)cc1)C(C)(C)CCC2(C)C | 0.35 | – | – | –
14 | > 1000 | CC1(C)CCC(C)(C)c2cc(C(=O)/C=C/c3ccc(C(N)=O)cc3)ccc21 | < 0.0001 | – | – | –
15 | – | O=C(O)c1ccc(-c2cc(=O)c3ccccc3o2)cc1 | – | – | – | inactive
16 | > 1000 | CC1(C)CCOc2ccc(C(=O)/C=C/c3ccc(C(=O)O)cc3)cc21 | < 0.0001 | – | – | –
17 | 250 | CC1(C)CCOc2cc3c(=O)cc(-c4ccc(C(=O)O)cc4)oc3cc21 | 0.017 | – | – | –

Row | EC50 (HL-60 [2]) [nM] | Structure (SMILES) | Relative activity (HL-60 [1]) | ED50 (HL-60 [3]) | ED50 (HL-60 [4]) | ED50 (HL-60 [5])
18 | 28 | CC(C)(C)c1ccc(C(=O)/C=C/c2ccc(C(=O)O)cc2)cc1 | 0.039 | – | – | –
19 | 0.82 | CC(C)c1ccc(C(=O)/C=C/c2ccc(C(=O)O)cc2)cc1C(C)C | 1.8 | – | – | –
20 | 1.2 | CC1(C)CCC(C)(C)c2cc3c(=O)c(O)c(-c4ccc(C(=O)O)cc4)oc3cc21 | 1.25 | – | – | –
21 | 0.54 | Cc1cc2c(cc1C(=O)/C=C/c1ccc(C(=O)O)cc1)C(C)(C)CCC2(C)C | 2.1 | – | – | –
22 | 3.3 | CC1(C)CCC(C)(C)c2cc(C(=O)/C=C/c3ccc(C(=O)Cl)cc3)ccc21 | 0.52 | – | – | –
23 | – | O=C(O)c1ccc(C(=O)/C=C(\O)c2ccccc2O)cc1 | – | inactive | – | –
24 | 1.7 | CC1(C)CCC(C)(C)c2cc(C(=O)/C=C/c3ccc(C(=O)O)c(O)c3)ccc21 | 0.88 | – | – | –
25 | 30 | COC(=O)c1ccc(/C=C/C(=O)c2ccc3c(c2)C(C)(C)CCC3(C)C)cc1 | 0.043 | – | – | –
26 | 0.48 | COC(=O)c1ccc(-c2cc(=O)c3cc4c(cc3o2)C(C)(C)CCC4(C)C)cc1 | 8.5 | – | – | –
27 | > 1000 | CC1(C)CCSc2ccc(C(=O)/C=C/c3ccc(C(=O)O)cc3)cc21 | < 0.0001 | – | – | –
28 | > 1000 | CC(C)(C)c1ccc(O)c(/C(O)=C/C(=O)c2ccc(C(=O)O)cc2)c1 | < 0.0001 | – | – | –
29 | 690 | CC1(C)CCOc2c(C(=O)/C=C/c3ccc(C(=O)O)cc3)cccc21 | 0.0077 | – | – | –
30 | 45 | CC(C)(C)c1ccc(C(C)(C)C)c(C(=O)/C=C/c2ccc(C(=O)O)cc2)c1 | 0.021 | – | – | –
31 | 0.64 | CC1(C)CCC(C)(C)c2cc(C(=O)/C=C/c3ccc(C(=O)O)cc3)ccc21 | 2.8 | – | – | –
32 | 170 | CCc1ccc(C(=O)/C=C/c2ccc(C(=O)O)cc2)cc1CC | 0.0083 | – | – | –
33 | – | COc1ccc(C(=O)/C=C/c2ccc(C(=O)O)cc2)cc1OC | – | inactive | – | –

Row | Structure (SMILES) | EC50 (HL-60 [2]) [nM] | Relative activity (HL-60 [1]) | ED50 (HL-60 [3]) | ED50 (HL-60 [4]) | ED50 (HL-60 [5])
34 | CC1(C)CCC(C)(C)c2cc(C(=O)/C=C/c3ccc(C(=O)O)cc3)c(O)cc21 | 0.15 | 1.4 | – | – | –
35 | CC1(C)CCC(C)(C)c2cc(/C(O)=C/C(=O)c3ccc(C(=O)O)cc3)c(O)cc21 | 0.063 | 7.6 | – | – | –
